Experimental data from ChEMBL document CHEMBL2384906, “Biological activity, design, synthesis and structure activity relationship of some novel derivatives of curcumin containing sulfonamides” (Eur J Med Chem, 2013).
In brackets after ≈: the same amount, converted by molar mass.

What was measured:
Aspergillus niger [1] = assay: Antifungal activity against Aspergillus niger MTCC 1108 after 48 hrs; assay type: functional; conditions: MTCC 1108, 48 h
HepG2 = assay: Cytotoxicity against human HepG2 cells after 24 hrs by MTT assay; assay type: functional, cell-based
Summary of the method: (§1)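 The MTT assay seeded 5 × 10⁴ cells per well and grew them 24 h in RPMI 1640 with compound at 2.5–200 µM. Medium without cells was the blank and adriamycin the positive control. MTT was added for 4 h at 37 °C, formazan was solubilised, and absorbance was read at 570 nm. IC50 is the concentration that cuts viability 50% against untreated cells.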

Curvularia lunata [2] = assay: Antifungal activity against Curvularia lunata MTCC 581 assessed as zone of inhibition at 80 uM after 48 hrs by disc diffusion method; assay type: functional; conditions: MTCC 581, 48 h, read-out: IZ
Summary of the method: (§2)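 Spores from 4-day potato dextrose agar cultures, suspended in sterile water at 1.5 × 10⁵ CFU/mL. 0.2 mL was spread on potato dextrose agar. 5 mm filter-paper discs soaked with test compound were laid on the lawn. Incubation was 48 h at 28 °C, then the inhibition zone was measured in mm. Fluconazole was the positive control and acetone the negative control.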

Pseudomonas aeruginosa [3] = assay: Antimicrobial activity against Pseudomonas aeruginosa ATCC 15499 assessed as diameter of inhibition zone at 20 uM after 24 hrs by Kirby -Baur disc diffusion method; assay type: functional; conditions: ATCC 15499, 24 h, read-out: DIZ
Summary of the method: (§3)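 Kirby-Bauer disc diffusion was used. Acetone stocks (160 µM) were serially doubled down to 80, 40 and 20 µM. 4 µL of each went onto 5 mm sterile paper discs, which were dried 30 min at 50 °C. Inoculum was 1.5 × 10⁸ CFU/mL diluted to 3 × 10² CFU/mL, and 50 µL was spread on Mueller-Hinton agar. After 24 h at 37 °C the inhibition-zone diameter was measured. Ciprofloxacin served as positive control.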

QG-56 = assay: Cytotoxicity against human QG56 cells after 24 hrs by MTT assay; assay type: functional, cell-based; summary of the method: as §1
Bacillus cereus [4] = assay: Antimicrobial activity against Bacillus cereus MTCC 7350 assessed as diameter of inhibition zone at 20 uM after 24 hrs by Kirby -Baur disc diffusion method; assay type: functional; conditions: MTCC 7350, 24 h, read-out: DIZ; summary of the method: as §3
Trichoderma viride [5] = assay: Antifungal activity against Trichoderma viride MTCC 1107 assessed as zone of inhibition at 80 uM after 48 hrs by disc diffusion method; assay type: functional; conditions: MTCC 1107, 48 h, read-out: IZ; summary of the method: as §2
HeLa = assay: Cytotoxicity against human HeLa cells after 24 hrs by MTT assay; assay type: functional, cell-based; summary of the method: as §1
Bacillus cereus [6] = assay: Antimicrobial activity against Bacillus cereus MTCC 7350 after 24 hrs by broth micro serial dilution method; assay type: functional; conditions: MTCC 7350, 24 h
Summary of the method: (§4)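 This was broth microdilution in autoclaved Mueller-Hinton broth. 150 µL of compound per well was serially diluted […], and 50 µL of test organism was added. Plates were incubated 24 h at 37 °C and optical density was read.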

Aspergillus niger [7] = assay: Antifungal activity against Aspergillus niger MTCC 1108 assessed as zone of inhibition at 40 uM after 48 hrs by disc diffusion method; assay type: functional; conditions: MTCC 1108, 48 h, read-out: IZ; summary of the method: as §2
Aspergillus flavus [8] = assay: Antifungal activity against Aspergillus flavus MTCC 1021 assessed as zone of inhibition at 20 uM after 48 hrs by disc diffusion method; assay type: functional; conditions: MTCC 1021, 48 h, read-out: IZ; summary of the method: as §2
Curvularia lunata [9] = assay: Antifungal activity against Curvularia lunata MTCC 581 assessed as zone of inhibition at 20 uM after 48 hrs by disc diffusion method; assay type: functional; conditions: MTCC 581, 48 h, read-out: IZ; summary of the method: as §2
Bacillus cereus [10] = assay: Antimicrobial activity against Bacillus cereus MTCC 7350 assessed as diameter of inhibition zone at 80 uM after 24 hrs by Kirby -Baur disc diffusion method; assay type: functional; conditions: MTCC 7350, 24 h, read-out: DIZ; summary of the method: as §3
Salmonella typhi [11] = assay: Antimicrobial activity against Salmonella typhi ATCC 23564 after 24 hrs by broth micro serial dilution method; assay type: functional, Salmonella enterica subsp. enterica serovar Typhi; conditions: Salmonella enterica, ATCC 23564, 24 h
Trichoderma viride [12] = assay: Antifungal activity against Trichoderma viride MTCC 1107 after 48 hrs; assay type: functional; conditions: MTCC 1107, 48 h
Aspergillus flavus [13] = assay: Antifungal activity against Aspergillus flavus MTCC 1021 assessed as zone of inhibition at 80 uM after 48 hrs by disc diffusion method; assay type: functional; conditions: MTCC 1021, 48 h, read-out: IZ; summary of the method: as §2
Escherichia coli [14] = assay: Antimicrobial activity against Escherichia coli ATCC 35218 assessed as diameter of inhibition zone at 40 uM after 24 hrs by Kirby -Baur disc diffusion method; assay type: functional; conditions: ATCC 35218, 24 h, read-out: DIZ; summary of the method: as §3
Aspergillus flavus [15] = assay: Antifungal activity against Aspergillus flavus MTCC 1021 after 48 hrs; assay type: functional; conditions: MTCC 1021, 48 h
Trichoderma viride [16] = assay: Antifungal activity against Trichoderma viride MTCC 1107 assessed as zone of inhibition at 40 uM after 48 hrs by disc diffusion method; assay type: functional; conditions: MTCC 1107, 48 h, read-out: IZ; summary of the method: as §2
Pseudomonas aeruginosa [17] = assay: Antimicrobial activity against Pseudomonas aeruginosa ATCC 15499 after 24 hrs by broth micro serial dilution method; assay type: functional; conditions: ATCC 15499, 24 h; summary of the method: as §4
Staphylococcus aureus [18] = assay: Antimicrobial activity against Staphylococcus aureus ATCC 11632 after 24 hrs by broth micro serial dilution method; assay type: functional; conditions: ATCC 11632, 24 h; summary of the method: as §4
Escherichia coli [19] = assay: Antimicrobial activity against Escherichia coli ATCC 35218 assessed as diameter of inhibition zone at 20 uM after 24 hrs by Kirby -Baur disc diffusion method; assay type: functional; conditions: ATCC 35218, 24 h, read-out: DIZ; summary of the method: as §3
Salmonella typhi [20] = assay: Antimicrobial activity against Salmonella typhi ATCC 23564 assessed as diameter of inhibition zone at 80 uM after 24 hrs by Kirby -Baur disc diffusion method; assay type: functional, Salmonella enterica subsp. enterica serovar Typhi; conditions: Salmonella enterica, ATCC 23564, 24 h; read-out: DIZ
Escherichia coli [21] = assay: Antimicrobial activity against Escherichia coli ATCC 35218 after 24 hrs by broth micro serial dilution method; assay type: functional; conditions: ATCC 35218, 24 h; summary of the method: as §4
Aspergillus flavus [22] = assay: Antifungal activity against Aspergillus flavus MTCC 1021 assessed as zone of inhibition at 40 uM after 48 hrs by disc diffusion method; assay type: functional; conditions: MTCC 1021, 48 h, read-out: IZ; summary of the method: as §2
Aspergillus niger [23] = assay: Antifungal activity against Aspergillus niger MTCC 1108 assessed as zone of inhibition at 80 uM after 48 hrs by disc diffusion method; assay type: functional; conditions: MTCC 1108, 48 h, read-out: IZ; summary of the method: as §2
Staphylococcus aureus [24] = assay: Antimicrobial activity against Staphylococcus aureus ATCC 11632 assessed as diameter of inhibition zone at 80 uM after 24 hrs by Kirby -Baur disc diffusion method; assay type: functional; conditions: ATCC 11632, 24 h, read-out: DIZ; summary of the method: as §3
Mus musculus = assay: Antiinflammatory activity in mouse assessed as inhibition of carrageenan-induced increase in paw volume at 200 mg/kg administered 1 hr prior to carrageenan challenge measured after 3 hrs relative to control; assay type: functional
Summary of the method: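 Mice were fasted 2 h and placed in groups of five. Controls received saline i.p. Phenylbutazone was given at 100 mg/kg i.p., curcumin at 200 mg/kg i.p., and derivatives at 200 mg/kg. After 1 h, 0.1 mL of 1% carrageenan in saline was injected subplantar into the right hind paw. Paw volume was followed by plethysmometer for 3 h, and % inhibition was calculated as (Vc − Vt)/Vc × 100.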

Escherichia coli [25] = assay: Antimicrobial activity against Escherichia coli ATCC 35218 assessed as diameter of inhibition zone at 80 uM after 24 hrs by Kirby -Baur disc diffusion method; assay type: functional; conditions: ATCC 35218, 24 h, read-out: DIZ; summary of the method: as §3
Trichoderma viride [26] = assay: Antifungal activity against Trichoderma viride MTCC 1107 assessed as zone of inhibition at 20 uM after 48 hrs by disc diffusion method; assay type: functional; conditions: MTCC 1107, 48 h, read-out: IZ; summary of the method: as §2
Pseudomonas aeruginosa [27] = assay: Antimicrobial activity against Pseudomonas aeruginosa ATCC 15499 assessed as diameter of inhibition zone at 80 uM after 24 hrs by Kirby -Baur disc diffusion method; assay type: functional; conditions: ATCC 15499, 24 h, read-out: DIZ; summary of the method: as §3
Curvularia lunata [28] = assay: Antifungal activity against Curvularia lunata MTCC 581 after 48 hrs; assay type: functional; conditions: MTCC 581, 48 h
Salmonella typhi [29] = assay: Antimicrobial activity against Salmonella typhi ATCC 23564 assessed as diameter of inhibition zone at 20 uM after 24 hrs by Kirby -Baur disc diffusion method; assay type: functional, Salmonella enterica subsp. enterica serovar Typhi; conditions: Salmonella enterica, ATCC 23564, 24 h; read-out: DIZ
Aspergillus niger [30] = assay: Antifungal activity against Aspergillus niger MTCC 1108 assessed as zone of inhibition at 20 uM after 48 hrs by disc diffusion method; assay type: functional; conditions: MTCC 1108, 48 h, read-out: IZ; summary of the method: as §2
HCT-116 = assay: Cytotoxicity against human HCT116 cells after 24 hrs by MTT assay; assay type: functional, cell-based; summary of the method: as §1
Salmonella typhi [31] = assay: Antimicrobial activity against Salmonella typhi ATCC 23564 assessed as diameter of inhibition zone at 40 uM after 24 hrs by Kirby -Baur disc diffusion method; assay type: functional, Salmonella enterica subsp. enterica serovar Typhi; conditions: Salmonella enterica, ATCC 23564, 24 h; read-out: DIZ
Pseudomonas aeruginosa [32] = assay: Antimicrobial activity against Pseudomonas aeruginosa ATCC 15499 assessed as diameter of inhibition zone at 40 uM after 24 hrs by Kirby -Baur disc diffusion method; assay type: functional; conditions: ATCC 15499, 24 h, read-out: DIZ; summary of the method: as §3
Curvularia lunata [33] = assay: Antifungal activity against Curvularia lunata MTCC 581 assessed as zone of inhibition at 40 uM after 48 hrs by disc diffusion method; assay type: functional; conditions: MTCC 581, 48 h, read-out: IZ; summary of the method: as §2
Staphylococcus aureus [34] = assay: Antimicrobial activity against Staphylococcus aureus ATCC 11632 assessed as diameter of inhibition zone at 20 uM after 24 hrs by Kirby -Baur disc diffusion method; assay type: functional; conditions: ATCC 11632, 24 h, read-out: DIZ; summary of the method: as §3
Bacillus cereus [35] = assay: Antimicrobial activity against Bacillus cereus MTCC 7350 assessed as diameter of inhibition zone at 40 uM after 24 hrs by Kirby -Baur disc diffusion method; assay type: functional; conditions: MTCC 7350, 24 h, read-out: DIZ; summary of the method: as §3
Staphylococcus aureus [36] = assay: Antimicrobial activity against Staphylococcus aureus ATCC 11632 assessed as diameter of inhibition zone at 40 uM after 24 hrs by Kirby -Baur disc diffusion method; assay type: functional; conditions: ATCC 11632, 24 h, read-out: DIZ; summary of the method: as §3

COc1cc(/C=C/C(CC(/C=C/c2ccc(O)c(OC)c2)=N/c2ccc(S(=O)(=O)Nc3nc(C)cc(C)n3)cc2)=N\c2ccc(S(=O)(=O)Nc3nc(C)cc(C)n3)cc2)ccc1O
MIC (Aspergillus niger [1]): 40 µM (≈ 35.6 µg/mL) | IC50 (HepG2): 50 µM | zone of inhibition at 80 µM (Curvularia lunata [2]): 19 mm | zone of inhibition at 20 µM (Pseudomonas aeruginosa [3]): 14 mm | IC50 (QG-56): 50 µM | zone of inhibition at 20 µM (Bacillus cereus [4]): 11 mm | zone of inhibition at 80 µM (Trichoderma viride [5]): 22 mm | IC50 (HeLa): 25 µM | MIC (Bacillus cereus [6]): 40 µM (≈ 35.6 µg/mL) | zone of inhibition at 40 µM (Aspergillus niger [7]): 12 mm | zone of inhibition at 20 µM (Aspergillus flavus [8]): 10 mm | zone of inhibition at 20 µM (Curvularia lunata [9]): 12 mm | zone of inhibition at 80 µM (Bacillus cereus [10]): 21 mm | MIC (Salmonella typhi [11]): 40 µM (≈ 35.6 µg/mL) | MIC (Trichoderma viride [12]): 20 µM (≈ 17.8 µg/mL) | zone of inhibition at 80 µM (Aspergillus flavus [13]): 12 mm | zone of inhibition at 40 µM (Escherichia coli [14]): 19 mm | MIC (Aspergillus flavus [15]): 80 µM (≈ 71.1 µg/mL) | zone of inhibition at 40 µM (Trichoderma viride [16]): 19 mm | MIC (Pseudomonas aeruginosa [17]): 40 µM (≈ 35.6 µg/mL) | MIC (Staphylococcus aureus [18]): 40 µM (≈ 35.6 µg/mL) | zone of inhibition at 20 µM (Escherichia coli [19]): 17 mm | zone of inhibition at 80 µM (Salmonella typhi [20]): 24 mm | MIC (Escherichia coli [21]): 20 µM (≈ 17.8 µg/mL) | zone of inhibition at 40 µM (Aspergillus flavus [22]): 11 mm | zone of inhibition at 80 µM (Aspergillus niger [23]): 14 mm | zone of inhibition at 80 µM (Staphylococcus aureus [24]): 23 mm | inhibition in vivo at 200 mg/kg (Mus musculus): 40.3% | zone of inhibition at 80 µM (Escherichia coli [25]): 23 mm | zone of inhibition at 20 µM (Trichoderma viride [26]): 18 mm | zone of inhibition at 80 µM (Pseudomonas aeruginosa [27]): 23 mm | MIC (Curvularia lunata [28]): 20 µM (≈ 17.8 µg/mL) | zone of inhibition at 20 µM (Salmonella typhi [29]): 17 mm | zone of inhibition at 20 µM (Aspergillus niger [30]): 8 mm | IC50 (HCT-116): 25 µM | zone of inhibition at 40 µM (Salmonella typhi [31]): 21 mm | zone of inhibition at 40 µM (Pseudomonas aeruginosa [32]): 18 mm | zone of inhibition at 40 µM (Curvularia lunata [33]): 16 mm | zone of inhibition at 20 µM (Staphylococcus aureus [34]): 13 mm | zone of inhibition at 40 µM (Bacillus cereus [35]): 18 mm | zone of inhibition at 40 µM (Staphylococcus aureus [36]): 18 mm
